Measurements taken from article PMC6981055 (Biochemical pharmacology, 2019).
Converted amounts (≈) assume the structure as drawn. “Also recorded” adds a separate entry of the source.

How the values were obtained:
[1] = system: CEM cells; test: Cell proliferation assay: rescue of CEM cells from gemcitabine; assay type: cell-based, human; details: CEM cells treated with gemcitabine with and without DI-87
Method in brief: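 CEM cells plated at 1×10^3 cells/well, exposed to increasing gemcitabine concentrations (up to 10 μM) with or without 1 μM test compound for 72 hr. Viability read by CellTiter-Glo luminescence after 5 min at room temperature.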

[2] = biological target: bovine serum albumin (BSA) (Bos taurus, UniProt P02769); test: Protein binding assessed by IC50 of dCK inhibitor in presence of BSA; assay type: in vitro ADME; details: 25 and 50 mg/mL BSA
bovine serum albumin (BSA), sequence (P02769 25-607): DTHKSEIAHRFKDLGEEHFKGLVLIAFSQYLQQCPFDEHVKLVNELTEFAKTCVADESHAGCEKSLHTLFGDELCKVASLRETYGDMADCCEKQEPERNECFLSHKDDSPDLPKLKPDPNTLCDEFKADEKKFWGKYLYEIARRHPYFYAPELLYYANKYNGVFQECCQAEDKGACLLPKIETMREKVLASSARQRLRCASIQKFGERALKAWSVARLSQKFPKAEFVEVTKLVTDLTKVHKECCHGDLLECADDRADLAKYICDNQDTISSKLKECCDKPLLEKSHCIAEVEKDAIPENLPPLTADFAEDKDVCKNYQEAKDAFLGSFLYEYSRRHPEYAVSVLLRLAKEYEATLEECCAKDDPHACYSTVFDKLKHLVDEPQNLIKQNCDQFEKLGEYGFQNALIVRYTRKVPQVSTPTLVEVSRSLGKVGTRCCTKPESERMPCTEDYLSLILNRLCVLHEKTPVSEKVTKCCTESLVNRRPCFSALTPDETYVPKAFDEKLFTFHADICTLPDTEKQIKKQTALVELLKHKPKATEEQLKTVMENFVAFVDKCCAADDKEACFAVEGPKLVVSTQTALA
Method in brief: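 IC50 was compared between the two BSA levels, with duplicate determinations (n=2) reported as mean±SD.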

[3] = assay type: in vivo, NSG mice
Method in brief: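 Female NSG mice with subcutaneous CEM xenografts (from 50 mm3) given oral gavage at 10, 25 or 50 mg/kg in PEG-200:Transcutol:Labrasol:Tween-80 (5:3:1:1). One terminal plasma and tumor sample per mouse at 1, 3, 6, 9 and 24 h (n=5 per time point). Methanol extraction with internal standard, LC-MS/MS-MRM. Population model with gut depot, plasma and tumor compartments (ADVAN6, TRANS1), exponential inter-subject error and actual tumor volumes.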

[4] = biological target: dCK (Homo sapiens, UniProt P27707); test: dCK activity in CEM tumors by [18F]CFA MicroPET/CT, PK-PD model; assay type: in vivo, NSG mice
dCK, sequence (P27707 whole entry): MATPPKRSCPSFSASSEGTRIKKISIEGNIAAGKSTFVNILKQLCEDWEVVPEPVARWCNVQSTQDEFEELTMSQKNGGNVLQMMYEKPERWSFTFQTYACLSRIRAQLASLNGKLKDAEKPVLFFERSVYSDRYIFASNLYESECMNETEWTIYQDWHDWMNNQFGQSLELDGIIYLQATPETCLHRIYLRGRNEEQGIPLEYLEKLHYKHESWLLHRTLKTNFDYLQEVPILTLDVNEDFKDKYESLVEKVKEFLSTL
Method in brief: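 Male NSG mice bearing subcutaneous CEM tumors (250 mm3) received a single oral dose (5, 10 or 25 mg/kg) in lipid/surfactant vehicle, one time point per mouse (N=4 per time point). Mice were anesthetized and given 740 kBq [18F]CFA i.v. 3 h before imaging. MicroPET/CT acquisition ran 10 min with MAP reconstruction, co-registered CT and manual 3D tumor regions of interest. Modelled tumor concentrations were linked to the effect compartment; linear, Emax and sigmoid Emax fits were compared.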

[5] = system: CEM tumor xenografts; test: Growth inhibition of CEM tumor xenografts, DI-87 with thymidine, PK-PD model; assay type: in vivo; details: for Tumor growth, single agent: agent given alone
Method in brief: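 NSG mice (8–12 weeks) carried subcutaneous CEM xenografts (2 × 10^6 cells, PBS/matrigel 50/50). Dosing began at 50 mm3: oral gavage QD or BID for 16–18 days (PEG-200:Transcutol:Labrasol:Tween-80, 5:3:1:1), plus thymidine 2 g/kg i.p. BID in saline. Controls: thymidine alone, compound plus saline, vehicle plus saline. Tumor size tracked (n=5). An Emax indirect-response PD model was linked to population PK tumor concentrations.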

[6] = oral 10, 25, 50 mg/kg, plasma-tumor population PK model
[7] = plasma-tumor population PK model
[8] = sigmoid Emax indirect response model

## COc1ccc(-c2nc([C@@H](C)Sc3nc(N)cc(N)n3)c(C)s2)cc1OCCN1CCOCC1 [DI-87, (R)-2-((1-(2-(4-methoxy-3-(2-morpholinoethoxy)phenyl)-5-methylthiazol-4-yl)ethyl)thio)pyrimidine-4,6-diamine]
[1]
  Prevention of gemcitabine cytotoxicity: fully prevented cytotoxicity following gemcitabine treatment
[2]
  Protein binding (IC50 in presence of BSA): low protein binding; also recorded: retained its potency in the presence of albumin
[2]; listed as (R)-DI-87
  Protein binding (IC50 in presence of BSA): comparatively lower than its predecessor
[3]; 0.693/(CL/V)
  Half-life (plasma): 4.2 h
[3]; female, NSG, mouse, plasma, oral, Half-life (plasma), 0.693/(CL/V)
  half-life: 4 h
[3]; fixed to the estimate from the plasma PK model
  KA (absorption constant): 0.66 (FIXED) hr
[3]; oral 10, 25, 50 mg/kg, CEM tumor
  Time of peak tumor concentration: 3 to 9 h
[3]; [6]
  CL: 7.67 mL/min/kg
  V (plasma volume of distribution): 2.78 L/kg
[3]; [7]
  Q (intercompartmental clearance plasma-tumor): 0.075 mL/min/kg
  Scalar: 3.69
[4]
  EC50: 617 nM
[4]; [8]
  Gamma (Hill coefficient), DCK inhibition PK-PD model: 58.6
  Kin, DCK inhibition PK-PD model: 0.76
  Kout, DCK inhibition PK-PD model: 0.12
[4]; sigmoid Emax indirect response model, linked to tumor concentrations
  Emax, DCK inhibition PK-PD model: 1.20
[4]; single oral dose 5 mg/kg
  dCK inhibition (PET): minimal dCK inhibition with rapid recovery
[4]; single oral dose 10 mg/kg
  dCK inhibition (PET): full inhibition with recovery initiating at the 12 hr time point
[4]; single oral dose 25 mg/kg
  Earliest time of full dCK inhibition (PET): 3 h
  Time to full recovery of dCK enzyme activity (PET): ≤ 36 h
[5]; DI-87 25 mg/kg BID oral with thymidine 2 g/kg i.p. BID, 25 mg/kg
  Tumor growth inhibition: Near complete growth inhibition; also recorded: maximal tumor growth inhibition
[5]; Emax indirect response model, DI-87 with i.p. thymidine
  Emax, Growth Inhibition PK-PD Model: 1.06
[5]; Mus musculus, ip, read-out: EC50, Growth Inhibition PK-PD Model
  EC50: 3.63 µg/mL (≈ 7.22 µM)
[5]; data not shown
  Tumor growth, single agent: tumor growth curves similar to the control; also recorded: essentially no ability to inhibit growth
[5]; single agent, higher doses, data not shown
  Tolerability as a single agent: well tolerated at higher doses

## Cc1cn([C@H]2C[C@H](O)[C@@H](CO)O2)c(=O)[nH]c1=O [thymidine, reference compound]
[5]; data not shown
  Tumor growth, single agent: tumor growth curves similar to the control
